Measured values: ChEMBL document CHEMBL3259767, “Design, synthesis and biological evaluation of Pontin ATPase inhibitors through a molecular docking approach” (Bioorg Med Chem Lett, 2014)
Activity calls are given as the source filed them. The rule behind the calls is not given here.

Experiments:
HL-60 [1] = assay: Induction of necrosis in human HL60 cells assessed as decrease in total LDH at 1 uM after 48 hrs; type: functional, cell-based
Method in brief: (§1)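 Necrosis marker: LDH released into the culture medium and total LDH were measured in HL60 cells after 24 or 48 h treatment at 5–50 µM, with doxorubicin 1 µM as control.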

[2] = target: RuvB-like 1 (Homo sapiens) (UniProt Q9Y265); assay: Inhibition of human recombinant his-tagged pontin expressed in Escherichia coli BL21 assessed as reduction in inorganic phosphate release at 100 uM after 10 mins by malachite green-based colorimetric assay
RuvB-like 1 (Homo sapiens), sequence (Q9Y265 whole entry): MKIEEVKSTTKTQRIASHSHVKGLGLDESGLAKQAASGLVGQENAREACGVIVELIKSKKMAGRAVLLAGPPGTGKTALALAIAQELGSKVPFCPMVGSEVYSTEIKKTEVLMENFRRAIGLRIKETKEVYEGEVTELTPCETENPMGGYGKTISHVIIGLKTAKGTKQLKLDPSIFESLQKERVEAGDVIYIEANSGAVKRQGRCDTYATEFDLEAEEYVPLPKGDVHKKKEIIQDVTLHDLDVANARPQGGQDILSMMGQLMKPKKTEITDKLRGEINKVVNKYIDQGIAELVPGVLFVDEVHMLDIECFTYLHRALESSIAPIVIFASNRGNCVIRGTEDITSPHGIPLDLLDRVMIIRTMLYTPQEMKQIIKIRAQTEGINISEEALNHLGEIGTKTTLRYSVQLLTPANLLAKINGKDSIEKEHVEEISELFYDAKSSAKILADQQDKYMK
Method in brief: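 Pontin ATPase activity was measured as inorganic phosphate release by malachite green assay, with compounds tested at 100 µM.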

MCF7 = assay: Antiproliferative activity against human MCF7 cells at 10 uM after 72 hrs; type: functional, cell-based
Method in brief: (§2)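 Cells exposed to compound for 72 h. IC50 values come from KB and HL60 cells. Single-point screening was run at 10^-5 M.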

HL-60 [3] = assay: Antiproliferative activity against human HL60 cells at 10 uM after 72 hrs; type: functional, cell-based; method in brief: as §2
KB [4] = assay: Antiproliferative activity against human KB cells at 10 uM after 72 hrs; type: functional, cell-based; method in brief: as §2
HCT-116 = assay: Antiproliferative activity against human HCT116 cells at 10 uM after 72 hrs; type: functional, cell-based; method in brief: as §2
HL-60 [5] = assay: Induction of apoptosis in human HL60 cells assessed as caspase 3 activity measured as cleavage of DEVD at 50 uM after 48 hrs by FACS analysis relative to control; type: functional
Method in brief: (§3)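 Caspase 3 activity was read in HL60 cells after 24 or 48 h treatment at 5–50 µM, with doxorubicin 1 µM as positive control. Activity is expressed relative to untreated HL60, set at 100.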

HL-60 [6] = assay: Induction of necrosis in human HL60 cells assessed as decrease in total LDH after 48 hrs; type: functional, cell-based; method in brief: as §1
HL-60 [7] = assay: Cell cycle arrest in human HL60 cells assessed as accumulation at G2/M phase at 5 uM after 24 hrs by propidium iodide-based flow cytometry (reference value: 2.5 %); type: functional
Method in brief: (§4)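 HL60 cells were treated for 24 h at 5, 20 or 50 µM, with doxorubicin 50 nM as control. DNA was stained with propidium iodide and analysed by flow cytometry. Results are the percentage of cells in subG1, G0/G1, S and G2/M.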

HL-60 [8] = assay: Induction of apoptosis in human HL60 cells assessed as caspase 3 activity measured as cleavage of DEVD at 5 uM after 24 hrs by FACS analysis relative to control; type: functional; method in brief: as §3
HL-60 [9] = assay: Induction of apoptosis in human HL60 cells assessed as caspase 3 activity measured as cleavage of DEVD at 20 uM after 24 hrs by FACS analysis relative to control; type: functional; method in brief: as §3
HL-60 [10] = assay: Cell cycle arrest in human HL60 cells assessed as accumulation at G2/M phase at 50 uM after 24 hrs by propidium iodide-based flow cytometry (reference value: 2.5 %); type: functional; method in brief: as §4
HL-60 [11] = assay: Induction of apoptosis in human HL60 cells at 20 uM after 48 hrs by FACS analysis; type: functional, cell-based
Method in brief: (§5)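 HL60 cells were labelled with annexin and 7-AAD after 24 or 48 h exposure at 5, 20 or 50 µM, with doxorubicin 100 nM as reference. FACS sorted cells into intact, early apoptotic, late apoptotic and necrotic fractions, given as percentages.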

HL-60 [12] = assay: Induction of apoptosis in human HL60 cells at 20 uM after 24 hrs by FACS analysis; type: functional, cell-based; method in brief: as §5
HL-60 [13] = assay: Cell cycle arrest in human HL60 cells assessed as accumulation at S phase at 5 uM after 24 hrs by propidium iodide-based flow cytometry (reference value: 48.7 %); type: functional; method in brief: as §4
HL-60 [14] = assay: Cell cycle arrest in human HL60 cells assessed as accumulation at G0/G1 phase at 5 uM after 24 hrs by propidium iodide-based flow cytometry (reference value: 47.6 %); type: functional; method in brief: as §4
HL-60 [15] = assay: Induction of apoptosis in human HL60 cells at 50 uM after 24 hrs by FACS analysis relative to control; type: functional; method in brief: as §5
HL-60 [16] = assay: Cell cycle arrest in human HL60 cells assessed as accumulation at subG1 phase at 20 uM after 24 hrs by propidium iodide-based flow cytometry (reference value: 1.2 %); type: functional; method in brief: as §4
HL-60 [17] = assay: Induction of apoptosis in human HL60 cells assessed as caspase 3 activity measured as cleavage of DEVD at 10 uM after 48 hrs by FACS analysis relative to control; type: functional; method in brief: as §3
HL-60 [18] = assay: Induction of apoptosis in human HL60 cells assessed as caspase 3 activity measured as cleavage of DEVD at 50 uM after 24 hrs by FACS analysis relative to control; type: functional; method in brief: as §3
HL-60 [19] = assay: Cell cycle arrest in human HL60 cells assessed as accumulation at subG1 phase at 5 uM after 24 hrs by propidium iodide-based flow cytometry (reference value: 1.2 %); type: functional; method in brief: as §4
KB [20] = assay: Antiproliferative activity against human KB cells after 72 hrs; type: functional, cell-based; method in brief: as §2
HL-60 [21] = assay: Induction of apoptosis in human HL60 cells assessed as caspase 3 activity measured as cleavage of DEVD at 10 uM after 24 hrs by FACS analysis relative to control; type: functional; method in brief: as §3
HL-60 [22] = assay: Induction of apoptosis in human HL60 cells after 24 to 48 hrs by FACS analysis; type: functional, cell-based; method in brief: as §5
HL-60 [23] = assay: Induction of apoptosis in human HL60 cells assessed as caspase 3 activity measured as cleavage of DEVD at 20 uM after 48 hrs by FACS analysis relative to control; type: functional; method in brief: as §3
HL-60 [24] = assay: Induction of apoptosis in human HL60 cells assessed as caspase 3 activity measured as cleavage of DEVD after 24 to 48 hrs by FACS analysis relative to control; type: functional, cell-based; method in brief: as §3
HL-60 [25] = assay: Cell cycle arrest in human HL60 cells assessed as accumulation at S phase at 20 uM after 24 hrs by propidium iodide-based flow cytometry (reference value: 48.7 %); type: functional; method in brief: as §4
HL-60 [26] = assay: Cell cycle arrest in human HL60 cells assessed as accumulation at G0/G1 phase at 50 uM after 24 hrs by propidium iodide-based flow cytometry (reference value: 47.6 %); type: functional; method in brief: as §4
HL-60 [27] = assay: Cell cycle arrest in human HL60 cells assessed as accumulation at G0/G1 phase at 20 uM after 24 hrs by propidium iodide-based flow cytometry (reference value: 47.6 %); type: functional; method in brief: as §4
HL-60 [28] = assay: Cell cycle arrest in human HL60 cells assessed as accumulation at S phase at 50 uM after 24 hrs by propidium iodide-based flow cytometry (reference value: 48.7 %); type: functional; method in brief: as §4
HL-60 [29] = assay: Cell cycle arrest in human HL60 cells assessed as accumulation at G2/M phase at 20 uM after 24 hrs by propidium iodide-based flow cytometry (reference value: 2.5 %); type: functional; method in brief: as §4
HL-60 [30] = assay: Cell cycle arrest in human HL60 cells assessed as accumulation at subG1 phase at 50 uM after 24 hrs by propidium iodide-based flow cytometry (reference value: 1.2 %); type: functional; method in brief: as §4
HL-60 [31] = assay: Induction of necrosis in human HL60 cells assessed as LDH release at >20 uM after 24 hrs; type: functional, cell-based; method in brief: as §1
[32] = Antiproliferative activity against human EPC cells after 72 hrs; type: cell-based
HL-60 [33] = assay: Induction of apoptosis in human HL60 cells assessed as caspase 3 activity measured as cleavage of DEVD at 5 uM after 48 hrs by FACS analysis relative to control; type: functional; method in brief: as §3
HL-60 [34] = assay: Cell cycle arrest in human HL60 cells assessed as accumulation at subG1 phase after 24 hrs by propidium iodide-based flow cytometry; type: functional; method in brief: as §4
HL-60 [35] = assay: Antiproliferative activity against human HL60 cells after 72 hrs; type: functional, cell-based; conditions: HL-60, 72 h; method in brief: as §2

COc1cccc2c1C(=O)c1c(O)c3c(c(O)c1C2=O)C[C@@](O)(C(=O)CO)C[C@@H]3O[C@H]1C[C@H](N)[C@H](O)[C@H](C)O1
Activity (HL-60 [1]): Active

O=C(O)[C@@H](Cc1c[nH]c2ccccc12)NCc1ccc(-c2c(O)c3ccccc3[nH]c2=O)cc1
inhibition [2]: inactive
Activity (MCF7): inactive
Activity (HL-60 [3]): inactive
Activity (KB [4]): inactive
Activity (HCT-116): inactive

N[C@@H](Cc1c[nH]c2ccccc12)C(=O)Nc1ccc(-c2c(O)c(-c3ccccc3)c[nH]c2=O)cc1
Activity (HL-60 [5]): 169%
Activity (HL-60 [6]): Dose-dependent effect
Activity (HL-60 [7]): 4.3%
Activity (HL-60 [8]): 116%
Activity (HL-60 [9]): 134%
Activity (HL-60 [10]): 1.3%
Activity (HL-60 [11]): Active
Activity (HL-60 [12]): Active
Activity (HL-60 [13]): 44.7%
Activity (HL-60 [14]): 48.3%
inhibition [2]: Active
Activity (HL-60 [15]): 95%
Activity (HL-60 [16]): 10.9%
Activity (HL-60 [17]): 131%
Activity (HL-60 [18]): 306%
Activity (HL-60 [19]): 2.7%
IC50 (KB [20]): 9 µM
Activity (HL-60 [21]): 111%
Activity (HL-60 [22]): Dose-dependent effect
Activity (HL-60 [23]): 247%
Activity (HL-60 [24]): Dose-dependent effect
Activity (HL-60 [25]): 34.4%
Activity (HL-60 [26]): 14.7%
Activity (HL-60 [27]): 46.8%
Activity (MCF7): Active
Activity (HL-60 [28]): 14.6%
Activity (HL-60 [29]): 8%
Activity (HL-60 [30]): 69.5%
Activity (HL-60 [31]): Active
IC50 [32]: 25 µM
Activity (HL-60 [33]): 119%
Activity (HL-60 [3]): Active
Activity (KB [4]): Active
Activity (HL-60 [34]): Dose-dependent effect
Activity (HCT-116): Active
IC50 (HL-60 [35]): 15 µM

N[C@@H](Cc1c[nH]c2ccccc12)C(=O)Nc1ccc(-c2c(O)c3ccccc3[nH]c2=O)cc1
Activity (MCF7): inactive
Activity (HL-60 [3]): inactive
Activity (KB [4]): inactive
Activity (HCT-116): inactive

O=C(O)[C@H](Cc1c[nH]c2ccccc12)NCc1ccc(-c2c(O)c3ccccc3[nH]c2=O)cc1
inhibition [2]: inactive
Activity (MCF7): inactive
Activity (HL-60 [3]): inactive
Activity (KB [4]): inactive
Activity (HCT-116): inactive
